Experimental data reported in ChEMBL document CHEMBL1817654, “Synthesis and protective effects of aralkyl alcoholic 2-acetamido-2-deoxy-β-D-pyranosides on hypoglycemia and serum limitation induced apoptosis in PC12 cell” (2011).
The source made the active and inactive calls. No cut-off for these calls is given here.

Key:
PC-12 [1] = assay: Neuroprotective activity in rat differentiated PC12 cells assessed protection against hypoglycemia and serum limitation-induced decrease in cell viability at 40 uM after 24 hrs by MTT assay; format: functional
In short: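 NGF-differentiated PC12 cells (50 ng/ml every other day, 6 days) pretreated with 8, 40 or 200 µM for 24 h. Insult: 24 h in glucose-free DMEM with 1% horse serum and 1% FBS, compound kept. MTT added to 0.5 mg/ml for 4 h at 37 °C, formazan dissolved in 20% SDS, absorbance read at 570 nm. Viability given as % of unstressed control. Three independent experiments, each in triplicate.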

PC-12 [2] = assay: Neuroprotective activity in rat differentiated PC12 cells assessed protection against hypoglycemia and serum limitation-induced late stage of apoptosis at 40 uM after 24 hrs using annexin V/propidium iodide double staining by flow cytometry; format: functional, cell-based
In short: (§1)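 Differentiated PC12 cells pretreated 24 h, then 24 h of glucose-free DMEM with 1% horse and 1% fetal serum. Harvested cells resuspended at 1 × 10⁶/ml in binding buffer (10 mM HEPES, 140 mM NaCl, 2.5 mM CaCl₂). FITC-annexin V and PI added, 15 min in the dark at room temperature, analysed by flow cytometry within 1 h. Three independent experiments in triplicate.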

PC-12 [3] = assay: Neuroprotective activity in rat differentiated PC12 cells assessed reversal of hypoglycemia and serum limitation-induced mitochondrial membrane potential at 40 uM after 24 hrs using Rhodamine dye by confocal microscopic analysis; format: functional
In short: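 Differentiated PC12 cells given 24 h pretreatment, then 24 h in glucose-free DMEM with 1% horse serum and 1% FBS. Rhodamine 123 added to 2 µM final for 30 min at 37 °C. Cells fixed in 4% paraformaldehyde and imaged by confocal microscopy (ex 488, em 530 nm, ×400). Fluorescence intensity given as % of control. Three independent experiments in triplicate.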

PC-12 [4] = assay: Neuroprotective activity in rat differentiated PC12 cells assessed protection against hypoglycemia and serum limitation-induced apoptosis at 40 uM after 24 hrs by Hoechst 33342 staining analysis; format: functional
In short: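 PC12 cells kept in high-glucose DMEM with 10% horse serum and 5% FBS, differentiated with NGF (50 ng/ml) every other day for 6 days. Pretreated 24 h, then glucose-free DMEM with 1% horse and 1% fetal serum for 24 h with compound kept. Cells fixed in 4% paraformaldehyde, stained with Hoechst 33342 (5 µg/ml, 37 °C, 10 min). Condensed or fragmented nuclei counted under UV fluorescence as a fraction of total cells. Three independent experiments in triplicate.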

PC-12 [5] = assay: Neuroprotective activity in rat differentiated PC12 cells assessed reduction of hypoglycemia and serum limitation-induced caspase 3 activity at 40 uM after 24 hrs by colorimetric assay relative to control; format: functional
In short: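 Treatment: NGF-differentiated PC12 cells preincubated 24 h, then 24 h of hypoglycemia and serum limitation. Lysates spun at 12,000 g for 10 min, protein measured by Bradford. Lysate incubated with reaction buffer and Ac-DEVD-pNA (10 µl of a 2 mM stock) for 4 h at 37 °C. pNA release read at 405 nm, expressed as % of control.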

PC-12 [6] = assay: Neuroprotective activity in rat differentiated PC12 cells assessed protection against hypoglycemia and serum limitation-induced early stage of apoptosis at 40 uM after 24 hrs using annexin V/propidium iodide double staining by flow cytometry; format: functional; in short: as §1

Compound	Activity (PC-12 [1])	Activity (PC-12 [2])	Activity (PC-12 [3]) [%]	Activity (PC-12 [4]) [%]	fold change (FC) (PC-12 [5])	Activity (PC-12 [6]) [%]
CC(=O)N[C@H]1[C@H](OCc2ccc(O)cc2)O[C@H](CO)[C@@H](O)[C@@H]1O	60.65%					
COc1ccc(CCO[C@@H]2O[C@H](CO)[C@@H](O)[C@H](O)[C@H]2NC(C)=O)cc1	86.62%	inactive	82.86	5.9	1.55	11.21
CC(=O)N[C@H]1[C@H](OCCc2ccc(O)cc2)O[C@H](CO)[C@@H](O)[C@@H]1O	65.36%					
COc1ccc(CCCO[C@@H]2O[C@H](CO)[C@@H](O)[C@H](O)[C@H]2NC(C)=O)cc1	80.41%	inactive	79.05	7.12	1.69	15.51
CC(=O)N[C@H]1[C@H](OCCCc2ccc(O)cc2)O[C@H](CO)[C@@H](O)[C@@H]1O	Active					
OC[C@H]1O[C@@H](OCCc2ccc(O)cc2)[C@H](O)[C@@H](O)[C@@H]1O [SALIDROSIDE]	65.62%	inactive	71.43	8.31	1.97	17.56
COc1cc(CO[C@@H]2O[C@H](CO)[C@@H](O)[C@H](O)[C@H]2NC(C)=O)cc(OC)c1	Active					
CC(=O)N[C@H]1[C@H](OCc2ccccc2)O[C@H](CO)[C@@H](O)[C@@H]1O	inactive					
COc1cc(CCCO[C@@H]2O[C@H](CO)[C@@H](O)[C@H](O)[C@H]2NC(C)=O)ccc1O	62.38%					
CC(=O)N[C@H]1[C@H](OCCc2ccccc2)O[C@H](CO)[C@@H](O)[C@@H]1O	inactive					
CC(=O)N[C@H]1[C@H](OCc2cccc(O)c2)O[C@H](CO)[C@@H](O)[C@@H]1O	Active					
COc1cc(CO[C@@H]2O[C@H](CO)[C@@H](O)[C@H](O)[C@H]2NC(C)=O)ccc1O	65.9%					
